Measurements taken from ChEMBL document CHEMBL3588796 (Bioorg Med Chem, 2015).

Experiments:
[1] = target: Kappa-type opioid receptor (Rattus norvegicus, UniProt P34975); experiment: Displacement of radio-labeled U69,593 from rat kappa opioid receptor expressed in HEK293 cell membranes
[2] = target: T1, Mu-type opioid receptor (Homo sapiens, UniProt P35372); experiment: Binding affinity to mu opioid receptor (unknown origin)
[3] = target: T2, Delta-type opioid receptor (Homo sapiens, UniProt P41143); experiment: Binding affinity to delta opioid receptor (unknown origin)
T2 sequence (P41143 whole entry): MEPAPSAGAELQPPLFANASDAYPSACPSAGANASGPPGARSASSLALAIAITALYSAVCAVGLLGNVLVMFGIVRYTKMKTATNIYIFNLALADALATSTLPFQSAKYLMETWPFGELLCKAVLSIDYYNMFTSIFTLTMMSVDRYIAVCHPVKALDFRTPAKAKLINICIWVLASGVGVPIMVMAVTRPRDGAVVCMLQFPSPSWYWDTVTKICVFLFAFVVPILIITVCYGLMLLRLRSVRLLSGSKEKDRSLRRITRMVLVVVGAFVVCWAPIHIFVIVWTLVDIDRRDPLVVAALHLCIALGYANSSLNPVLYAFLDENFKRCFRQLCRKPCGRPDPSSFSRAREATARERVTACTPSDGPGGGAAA

[4] = target: T3, Kappa-type opioid receptor (Homo sapiens, UniProt P41145); experiment: Antagonist activity against HA-tagged human recombinant kappa opioid receptor expressed in CHO cells assessed as inhibition of U69,593-induced ERK phosphorylation pre-incubated with compound before U69,593 stimulation for 10 mins relative to control; type: cell-based; design: concentration or dose not given beside the values
T3 sequence (P41145 whole entry): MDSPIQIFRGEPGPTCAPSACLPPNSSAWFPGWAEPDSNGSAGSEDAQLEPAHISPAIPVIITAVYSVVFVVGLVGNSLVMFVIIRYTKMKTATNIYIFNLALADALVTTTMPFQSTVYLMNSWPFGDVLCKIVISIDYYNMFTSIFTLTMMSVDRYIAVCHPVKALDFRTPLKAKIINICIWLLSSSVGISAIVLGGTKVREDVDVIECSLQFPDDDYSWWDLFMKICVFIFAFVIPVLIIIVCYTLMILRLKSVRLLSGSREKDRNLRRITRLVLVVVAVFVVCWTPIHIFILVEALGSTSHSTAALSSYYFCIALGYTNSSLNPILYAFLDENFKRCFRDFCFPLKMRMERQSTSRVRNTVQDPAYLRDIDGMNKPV
Method in brief: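 hKOR-CHO cells, 15,000 per well, plated overnight at 37 °C and serum-starved 1 h. Compound added, then 100 nM U69,593 for 10 min at 37 °C. Fixed cells stained overnight at 4 °C for phospho- and total ERK1/2. In-cell western read by infrared imaging at 700/800 nm. Three-parameter nonlinear fit; 2–4 replicates per experiment, n ≥ 3.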

[5] = target: T3, Kappa-type opioid receptor; experiment: Antagonist activity against human kappa opioid receptor expressed in human U2OS cells co-expressing beta-arrestin2 pre-treated for 15 mins before U69,593 stimulation for 90 mins by DiscoveRx beta-arrestin2 recruitment based PathHunter assay relative to control; type: cell-based; design: concentration or dose not given beside the values
Method in brief: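 U2OS-hKOR-βarrestin2 PathHunter cells, 5,000 per well, plated overnight in Opti-MEM with 1% FBS. Antagonist pretreatment 15 min at 37 °C, then 1 μM U69,593 for 90 min at 37 °C. Detection reagent 60 min at room temperature; chemiluminescence read-out. Concentration-response curves fitted by three-parameter regression; n ≥ 3 independent experiments.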

[6] = target: T2, Delta-type opioid receptor; experiment: Antagonist activity against delta opioid receptor (unknown origin)
[7] = target: T1, Mu-type opioid receptor; experiment: Antagonist activity against mu opioid receptor (unknown origin)
[8] = target: T3, Kappa-type opioid receptor; experiment: Antagonist activity against HA-tagged human recombinant kappa opioid receptor expressed in CHO cell membranes incubated for 1 hr by [35S]GTPgammaS binding assay; type: functional
[9] = target: T3, Kappa-type opioid receptor; experiment: Antagonist activity against HA-tagged human recombinant kappa opioid receptor expressed in CHO cells assessed as inhibition of U69,593-induced ERK phosphorylation pre-incubated with compound before U69,593 stimulation for 10 mins; type: cell-based
[10] = target: T3, Kappa-type opioid receptor; experiment: Antagonist activity against human kappa opioid receptor expressed in human U2OS cells co-expressing beta-arrestin2 pre-treated for 15 mins before U69,593 stimulation for 90 mins by DiscoveRx beta-arrestin2 recruitment based PathHunter assay; type: cell-based

T1 sequence (P35372 whole entry): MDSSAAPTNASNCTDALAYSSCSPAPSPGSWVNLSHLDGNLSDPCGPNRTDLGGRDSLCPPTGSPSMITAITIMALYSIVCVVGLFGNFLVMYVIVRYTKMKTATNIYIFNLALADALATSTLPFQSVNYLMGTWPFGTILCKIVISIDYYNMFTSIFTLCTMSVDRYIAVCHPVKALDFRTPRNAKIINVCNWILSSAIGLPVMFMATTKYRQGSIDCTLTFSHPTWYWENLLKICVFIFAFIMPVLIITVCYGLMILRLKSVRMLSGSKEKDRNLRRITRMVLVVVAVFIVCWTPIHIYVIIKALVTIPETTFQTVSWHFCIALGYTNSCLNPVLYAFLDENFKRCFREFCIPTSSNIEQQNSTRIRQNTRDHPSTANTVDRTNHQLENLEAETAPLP
Chain of Kappa-type opioid receptor (Rattus norvegicus, UniProt P34975) (P34975 whole entry): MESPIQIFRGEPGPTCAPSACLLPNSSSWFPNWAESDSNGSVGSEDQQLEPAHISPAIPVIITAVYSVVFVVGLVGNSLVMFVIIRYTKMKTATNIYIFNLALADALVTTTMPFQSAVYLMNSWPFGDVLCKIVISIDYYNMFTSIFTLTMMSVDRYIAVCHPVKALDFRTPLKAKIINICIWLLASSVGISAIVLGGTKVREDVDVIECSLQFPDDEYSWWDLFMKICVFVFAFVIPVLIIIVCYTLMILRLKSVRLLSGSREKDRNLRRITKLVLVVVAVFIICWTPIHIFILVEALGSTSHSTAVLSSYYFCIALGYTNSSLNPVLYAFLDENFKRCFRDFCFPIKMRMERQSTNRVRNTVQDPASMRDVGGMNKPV

Row | SMILES | inhibition [4] [%] | inhibition [5] [%] | further results
1 | Cc1ccc(S(=O)(=O)N2CCc3cc(C(=O)NCCN(Cc4ccc(Cl)cc4)C(C)(C)C)ccc3C2)cc1 | > 86 | > 86 | Ki [1]: 0.053 µM; Ki [2]: > 10 µM; Ki [3]: > 10 µM
2 | Cc1cc(C)c(S(=O)(=O)N2CCc3cc(C(=O)NCCN(Cc4ccc(Br)cc4)C(C)(C)C)ccc3C2)c(C)c1 | > 86 | > 86 | –
3 | Cc1ccc(S(=O)(=O)N2CCc3cc(C(=O)NCCN(Cc4ccc(F)cc4)C(C)C)ccc3C2)cc1 | > 86 | > 86 | –
4 | Cc1ccc(S(=O)(=O)N2CCc3cc(C(=O)NCCN(Cc4ccccc4)C(C)(C)C)ccc3C2)cc1 | > 86 | > 86 | Ki [1]: 0.037 µM; Ki [2]: 1.75 µM; Ki [3]: 2.33 µM
5 | Cc1ccc(S(=O)(=O)N2CCc3cc(C(=O)NCCN(Cc4ccc(Br)cc4)C(C)C)ccc3C2)cc1 | > 86 | > 86 | Ki [1]: 0.073 µM; Ki [2]: 8.17 µM; Ki [3]: 5.19 µM
6 | CCc1ccc(S(=O)(=O)N2CCc3cc(C(=O)NCCN(Cc4ccccc4)C(C)(C)C)ccc3C2)cc1 | > 86 | > 86 | –
7 | Cc1ccc(S(=O)(=O)N2CCc3cc(C(=O)NCCN(Cc4ccc(F)cc4)C(C)(C)C)ccc3C2)cc1 | > 86 | > 86 | –
8 | Cc1ccc(S(=O)(=O)NCc2ccc(C(=O)NCCN(Cc3ccccc3)C(C)C)cc2)cc1 | > 86 | > 86 | Ki [1]: 0.05 µM; Ki [2]: 0.306 µM; IC50 [6]: > 32 µM; Ki [3]: 1.09 µM; IC50 [7]: > 24 µM
9 | Cc1ccc(S(=O)(=O)N2CCc3cc(C(=O)NCCN(Cc4ccc(Br)cc4)C(C)(C)C)ccc3C2)cc1 | > 86 | > 86 | –
10 | Oc1ccc2c3c1O[C@H]1c4[nH]c5c(c4C[C@@]4(O)[C@@H](C2)N(CC2CC2)CC[C@]314)C[C@@]1(O)[C@H]2Cc3ccc(O)c4c3[C@@]1(CCN2CC1CC1)[C@H]5O4 | > 86 | > 86 | –
11 | Cc1cc(C)c(S(=O)(=O)N2CCc3cc(C(=O)NCCN(Cc4ccc(F)cc4)C(C)(C)C)ccc3C2)c(C)c1 | > 86 | > 86 | –
12 | Cc1ccc(S(=O)(=O)NCc2ccc(C(=O)NCCN3Cc4ccccc4C3)cc2)cc1 | – | – | IC50 ([8]; read-out: IC50): > 18 µM
13 | Cc1ccc(S(=O)(=O)N2CCc3cc(C(=O)NCCN(Cc4ccc(Cl)cc4)C(C)C)ccc3C2)cc1 | > 86 | > 86 | –
14 | Cc1ccc(S(=O)(=O)N(C)Cc2ccc(C(=O)N(C)CCN(Cc3ccccc3)C(C)C)cc2)cc1 | – | – | IC50 ([8]; cho): Not Active; IC50 [9]: Not Active; IC50 [10]: Not Active
15 | CCc1ccc(S(=O)(=O)N2CCc3cc(C(=O)NCCN(Cc4ccc(Br)cc4)C(C)C)ccc3C2)cc1 | > 86 | > 86 | –
16 | Cc1ccc(S(=O)(=O)NCc2ccc(C(=O)NCCN(Cc3ccc(Br)cc3)C(C)C)cc2)cc1 | > 86 | > 86 | –
17 | Cc1cc(C)c(S(=O)(=O)N2CCc3cc(C(=O)NCCN(Cc4ccccc4)C(C)C)ccc3C2)c(C)c1 | > 86 | > 86 | –
18 | Cc1ccc(S(=O)(=O)NCc2ccc(C(=O)NCC3CCCN(Cc4ccccc4)C3)cc2)cc1 (stereo not given) | – | – | IC50 ([8]; read-out: IC50): > 18 µM
19 | Cc1ccc(S(=O)(=O)NCc2ccc(C(=O)NC3CCN(Cc4ccccc4)C3)cc2)cc1 (stereo not given) | – | – | IC50 ([8]; read-out: IC50): > 18 µM
